Results: ChEMBL document CHEMBL1125267, “Linear discriminant and multiple regression analyses of anticoccidial triazines” (1991)

Experiment: Minimum effective concentration (MEC) value was determined as a measure of anti-coccidial activity (MEC is expressed as mmol/kg of feed).
Type: functional
How it was run: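 Dietary activity was graded by the lowest effective feed level, originally in ppm and converted to mmol/kg of feed. Where MEC was only bounded (>250 ppm or >500 ppm), it was assigned the next higher feed level.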

`O=c1cnn(-c2ccc(C(O)c3ccc(Cl)cc3)c(Cl)c2)c(=O)[nH]1` (centres undefined) and `O=c1cnn(-c2ccc(Sc3ccc(Cl)cc3)c(Cl)c2)c(=O)[nH]1` are the same in MEC: 2 p.p.m for the first, 2 p.p.m for the second.

Going from `COc1cc(OC)cc(-n2ncc(=O)[nH]c2=O)c1` to `Cc1cc(C)cc(-n2ncc(=O)[nH]c2=O)c1`, the MEC falls from 500 p.p.m to 30 p.p.m.

Going from `Cc1cc(-n2ncc(=O)[nH]c2=O)cc(Cl)c1Oc1ccc(C(C)O)cc1` (centres undefined) to `Cc1cc(-n2ncc(=O)[nH]c2=O)cc(Cl)c1Oc1ccc(Cl)cc1`, the MEC rises from 2 p.p.m to 3.8 p.p.m.

Going from `Cc1cc(Cl)cc(-n2ncc(=O)[nH]c2=O)c1` to `O=c1cnn(-c2cc(Cl)cc(Cl)c2)c(=O)[nH]1`, the MEC falls from 15 p.p.m to 4 p.p.m.

`O=c1cnn(-c2ccc(Oc3ccc4cc(Br)ccc4c3)c(Cl)c2)c(=O)[nH]1` and `O=c1cnn(-c2ccc(Oc3ccc(I)cc3)c(Cl)c2)c(=O)[nH]1` are the same in MEC: 7.5 p.p.m for the first, 7.5 p.p.m for the second.

`O=c1cnn(-c2ccc(S(=O)(=O)N3CCOCC3)c(Cl)c2)c(=O)[nH]1` and `O=c1cnn(-c2cc(Cl)c(S(=O)(=O)N3CCOCC3)c(Cl)c2)c(=O)[nH]1` are the same in MEC: 30 p.p.m for the first, 30 p.p.m for the second.

Compared with `N#CC(c1ccc(Cl)cc1)c1c(Cl)cc(-n2ncc(=O)[nH]c2=O)cc1Cl` (centres undefined) [DICLAZURIL], `O=c1cnn(-c2cc(Cl)c(Sc3ccc(Cl)cc3)c(Cl)c2)c(=O)[nH]1` is higher in MEC: 0.1 p.p.m for the first, 0.2 p.p.m for the second.

Going from `Cc1cc(-n2ncc(=O)[nH]c2=O)ccc1C(O)c1ccccc1` (centres undefined) to `O=c1cnn(-c2ccc(Oc3ccccc3)cc2)c(=O)[nH]1`, the MEC rises from 30 p.p.m to 500 p.p.m.

Compared with `Cc1cc(-n2ncc(=O)[nH]c2=O)cc(C)c1S(=O)(=O)N1CCOCC1`, `Cc1cc(-n2ncc(=O)[nH]c2=O)cc(C)c1S(=O)(=O)c1ccc(Cl)cc1` is lower in MEC: 15 p.p.m for the first, 1 p.p.m for the second.

First: Cc1cc(-n2ncc(=O)[nH]c2=O)cc(C)c1Sc1ccc(Cl)cc1 [TIAZURIL]
Second: Cc1cc(-n2ncc(=O)[nH]c2=O)cc(Cl)c1Sc1ccc(Cl)cc1
The MEC of the first is higher: 0.5 p.p.m for the first, 0.2 p.p.m for the second.

First: O=c1cnn(-c2ccc(S(=O)(=O)c3ccc(Cl)cc3)cc2)c(=O)[nH]1
Second: O=c1cnn(-c2ccc(S(=O)(=O)c3ccc(Br)cc3)cc2)c(=O)[nH]1
The MEC of the first is lower: 4 p.p.m for the first, 8 p.p.m for the second.

Compared with `Cc1cc(-n2ncc(=O)[nH]c2=O)cc(C)c1C(=O)c1ccc(Cl)cc1`, `O=C(c1ccc(Cl)cc1)c1c(Cl)cc(-n2ncc(=O)[nH]c2=O)cc1Cl` is lower in MEC: 15 p.p.m for the first, 0.5 p.p.m for the second.

Going from `CSc1ccc(Oc2ccc(-n3ncc(=O)[nH]c3=O)cc2Cl)cc1` to `CSc1ccc(Oc2ccc(-n3ncc(=O)[nH]c3=O)cc2C)cc1`, the MEC falls from 3.8 p.p.m to 2 p.p.m.

Compared with `O=c1cnn(-c2cc(Cl)c(Cc3ccc(Cl)cc3)c(Cl)c2)c(=O)[nH]1`, `O=c1cnn(-c2ccc(Cc3ccc(Cl)cc3)c(Cl)c2)c(=O)[nH]1` is higher in MEC: 0.25 p.p.m for the first, 8 p.p.m for the second.

`O=c1cnn(-c2ccc(Br)c(C(F)(F)F)c2)c(=O)[nH]1` and `O=c1cnn(-c2ccc(F)c(C(F)(F)F)c2)c(=O)[nH]1` are the same in MEC: 15 p.p.m for the first, 15 p.p.m for the second.

Going from `Cc1cc(-n2ncc(=O)[nH]c2=O)cc(Cl)c1Oc1ccc(S(=O)(=O)NC2CC2)cc1Cl` to `CCN(C)S(=O)(=O)c1ccc(Oc2c(C)cc(-n3ncc(=O)[nH]c3=O)cc2Cl)c(Cl)c1`, the MEC falls from 15 p.p.m to 3.8 p.p.m.

First: Cc1cc(-n2ncc(=O)[nH]c2=O)ccc1Oc1ccc(Cl)cc1
Second: Cc1cc(-n2ncc(=O)[nH]c2=O)ccc1Oc1ccc(Br)cc1
The MEC of the first is higher: 60 p.p.m for the first, 7.5 p.p.m for the second.

`O=c1cnn(-c2ccc(Oc3ccc(Cl)cc3Cl)c(Cl)c2)c(=O)[nH]1` and `Cc1cc(-n2ncc(=O)[nH]c2=O)ccc1Oc1ccc(Cl)cc1Cl` are the same in MEC: 7.5 p.p.m for the first, 7.5 p.p.m for the second.

Going from `O=c1cnn(-c2cc(Cl)c(S(=O)(=O)c3ccc(Cl)cc3)c(Cl)c2)c(=O)[nH]1` to `Cc1cc(-n2ncc(=O)[nH]c2=O)cc(Cl)c1S(=O)(=O)c1ccc(Cl)cc1`, the MEC rises from 0.5 p.p.m to 8 p.p.m.

Compared with `CC(=O)c1ccc(Sc2c(C)cc(-n3ncc(=O)[nH]c3=O)cc2Cl)cc1`, `CC(=O)c1ccc(Oc2c(C)cc(-n3ncc(=O)[nH]c3=O)cc2Cl)cc1` is higher in MEC: 0.25 p.p.m for the first, 2 p.p.m for the second.

Going from `O=c1cnn(-c2ccc(S(=O)(=O)c3ccccc3)cc2)c(=O)[nH]1` to `CS(=O)(=O)c1ccc(-n2ncc(=O)[nH]c2=O)cc1`, the MEC rises from 30 p.p.m to 500 p.p.m.

Going from `COc1c(Cl)cc(-n2ncc(=O)[nH]c2=O)cc1Cl` to `COc1cc(-n2ncc(=O)[nH]c2=O)cc(OC)c1OC`, the MEC rises from 250 p.p.m to 1000 p.p.m.

`CSc1ccc(Oc2c(C)cc(-n3ncc(=O)[nH]c3=O)cc2C)cc1C` and `CSc1ccc(Oc2c(C)cc(-n3ncc(=O)[nH]c3=O)cc2C)cc1` are the same in MEC: 2 p.p.m for the first, 2 p.p.m for the second.

Going from `O=c1cnn(-c2cccc(C(F)(F)F)c2)c(=O)[nH]1` to `O=c1cnn(-c2cccc(Cl)c2)c(=O)[nH]1`, the MEC rises from 30 p.p.m to 125 p.p.m.

Going from `O=c1cnn(-c2ccc([N+](=O)[O-])cc2)c(=O)[nH]1` to `O=c1cnn(-c2ccccc2)c(=O)[nH]1`, the MEC rises from 250 p.p.m to 500 p.p.m.

First: Cc1cc(-n2ncc(=O)[nH]c2=O)ccc1Oc1ccc(S(C)(=O)=O)cc1
Second: Cc1cc(-n2ncc(=O)[nH]c2=O)cc(C)c1[S+]([O-])c1ccc(Cl)cc1 (centres undefined)
The MEC of the first is higher: 4 p.p.m for the first, 1 p.p.m for the second.

First: O=c1cnn(-c2ccc(Sc3ccc4ccccc4c3)c(Cl)c2)c(=O)[nH]1
Second: N#Cc1cccc(-n2ncc(=O)[nH]c2=O)c1
The MEC of the first is higher: 125 p.p.m for the first, 30 p.p.m for the second.
